Assay results reported in ChEMBL document CHEMBL3603756, “Synthesis and apoptotic activity of new pyrazole derivatives in cancer cell lines” (2015).
Calls of active or inactive are those of the source. The rule behind the calls is not given here.

What was measured:
HEp-2 [1] = experiment: Reduction in c-IAP1 levels in human Hep2 cells at 50 ug/ml incubated for 24 hrs by protein array method; format: functional, cell-based
HEp-2 [2] = experiment: Reduction in livin protein levels in human Hep2 cells at 50 ug/ml incubated for 24 hrs by protein array method; format: functional, cell-based
[3] = Cytotoxicity against human HCT8 cells assessed as cell viability at 12.5 ug/ml incubated for 24 hrs by MTS assay; format: functional; settings: HCT-8, 24 h, read-out: Activity
In short: (§1)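 Cells were held at 37 °C, 5% CO2 in humid air. HEp-2 (5 x 10³/well) and HCT-8 (7 x 10³/well) grew in DMEM + 10% heat-inactivated FBS and got compound (binary dilutions) 24 h after seeding. THP-1 (5 x 10³ cells, RPMI-1640 + 10% FBS) were added directly to the dilutions. Exposure lasted 24 h. MTS (CellTiter 96 AQueous One) read-out was absorbance at 490 nm.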

HEp-2 [4] = experiment: Induction of cell cycle arrest in human Hep2 cells assessed accumulation at S phase at 50 ug/ml incubated for 24 hrs by propidium iodide staining based flow cytometry (reference value: 21.06%); format: functional
HEp-2 [5] = experiment: Induction of cell cycle arrest in human Hep2 cells assessed accumulation at G2/M phase incubated for 24 hrs by propidium iodide staining based flow cytometry; format: functional
HEp-2 [6] = experiment: Reduction in HSP27 protein levels in human Hep2 cells at 50 ug/ml incubated for 24 hrs by protein array method; format: functional, cell-based
HEp-2 [7] = experiment: Reduction in c-IAP2 levels in human Hep2 cells at 50 ug/ml incubated for 24 hrs by protein array method; format: functional, cell-based
HEp-2 [8] = experiment: Induction of cell cycle arrest in human Hep2 cells assessed accumulation at G0/G1 phase at 50 ug/ml incubated for 24 hrs by propidium iodide staining based flow cytometry (reference value: 74.51%); format: functional
HCT-8 [9] = experiment: Induction of apoptosis in human HCT8 cells assessed viable cells level at 50 ug/ml incubated for 24 hrs by annexin V-FITC and propidium iodide staining based flow cytometry (reference value: 93.3%); format: functional
HEp-2 [10] = experiment: Reduction in pro-caspase-3 levels in human Hep2 cells at 50 ug/ml incubated for 24 hrs by protein array method; format: functional, cell-based
HCT-8 [11] = experiment: Induction of apoptosis in human HCT8 cells assessed late apoptosis level at 50 ug/ml incubated for 24 hrs by annexin V-FITC and propidium iodide staining based flow cytometry (reference value: 4.8%); format: functional
HEp-2 [12] = experiment: Increase in FADD protein expression in human Hep2 cells at 50 ug/ml incubated for 24 hrs by protein array method; format: functional, cell-based
THP-1 [13] = experiment: Cytotoxicity against human THP1 cells assessed as cell viability at 50 ug/ml incubated for 24 hrs by MTS assay; format: functional; settings: THP-1, 24 h, read-out: Activity; in short: as §1
HEp-2 [14] = experiment: Increase in Fas/TNFRSF6 protein expression in human Hep2 cells at 50 ug/ml incubated for 24 hrs by protein array method; format: functional, cell-based
THP-1 [15] = experiment: Cytotoxicity against human THP1 cells assessed as cell viability at 25 ug/ml incubated for 24 hrs by MTS assay; format: functional; settings: THP-1, 24 h, read-out: Activity; in short: as §1
HEp-2 [16] = experiment: Induction of cell cycle arrest in human Hep2 cells assessed accumulation at G2/M phase at 10 ug/ml incubated for 24 hrs by propidium iodide staining based flow cytometry (reference value: 7.82%); format: functional
HEp-2 [17] = experiment: Induction of cell cycle arrest in human Hep2 cells assessed accumulation at G0/G1 phase at 10 ug/ml incubated for 24 hrs by propidium iodide staining based flow cytometry (reference value: 74.51%); format: functional
HEp-2 [18] = experiment: Increase in TRAIL-R2 protein expression in human Hep2 cells at 50 ug/ml incubated for 24 hrs by protein array method; format: functional, cell-based
HEp-2 [19] = experiment: Reduction in XIAP levels in human Hep2 cells at 50 ug/ml incubated for 24 hrs by protein array method; format: functional, cell-based
THP-1 [20] = experiment: Cytotoxicity against human THP1 cells assessed as cell viability at 12.5 ug/ml incubated for 24 hrs by MTS assay; format: functional; settings: THP-1, 24 h, read-out: Activity; in short: as §1
[21] = Reduction in PRKAA2 gene expression in human Hep2 cells at 50 ug/ml incubated for 24 hrs by real-time PCR method; format: functional, cell-based; settings: HEp-2
In short: (§2)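 HEp-2 cells were treated 24 h at 10 or 50 µg/mL. Total RNA was extracted with Trizol, and 2 µg was reverse-transcribed. 50 ng cDNA went into TaqMan real-time PCR with beta-actin as endogenous control. Relative expression was calculated by the ∆∆CT method. Each experiment was run three times.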

[22] = Cytotoxicity against human Hep2 cells assessed as cell viability at 50 ug/ml incubated for 24 hrs by MTS assay; format: functional; settings: HEp-2, 24 h, read-out: Activity; in short: as §1
[23] = Cytotoxicity against human Hep2 cells assessed as cell viability at 25 ug/ml incubated for 24 hrs by MTS assay; format: functional; settings: HEp-2, 24 h, read-out: Activity; in short: as §1
HEp-2 [24] = experiment: Increase in caspase-8 levels in human Hep2 cells at 50 ug/ml incubated for 24 hrs by protein array method; format: functional, cell-based
[25] = Cytotoxicity against human HCT8 cells assessed as cell viability at 50 ug/ml incubated for 24 hrs by MTS assay; format: functional; settings: HCT-8, 24 h, read-out: Activity; in short: as §1
[26] = Reduction in PRKAA1 gene expression in human Hep2 cells at 10 ug/ml incubated for 24 hrs by real-time PCR method; format: functional, cell-based; settings: HEp-2; in short: as §2
HEp-2 [27] = experiment: Reduction in HSP70 protein levels in human Hep2 cells at 50 ug/ml incubated for 24 hrs by protein array method; format: functional, cell-based
HCT-8 [28] = experiment: Induction of apoptosis in human HCT8 cells assessed necrosis level at 50 ug/ml incubated for 24 hrs by annexin V-FITC and propidium iodide staining based flow cytometry (reference value: 1.12%); format: functional
HEp-2 [29] = experiment: Reduction in survivin protein levels in human Hep2 cells at 50 ug/ml incubated for 24 hrs by protein array method; format: functional, cell-based
[30] = Reduction in PRKAA1 gene expression in human Hep2 cells at 50 ug/ml incubated for 24 hrs by real-time PCR method; format: functional, cell-based; settings: HEp-2; in short: as §2
HEp-2 [31] = experiment: Induction of apoptosis in human Hep2 cells assessed as increase in p53 S15/S46/S392 phosphorylation level at 50 ug/ml incubated for 24 hrs by protein array method; format: functional, cell-based
HCT-8 [32] = experiment: Induction of apoptosis in human HCT8 cells assessed early apoptosis level at 50 ug/ml incubated for 24 hrs by annexin V-FITC and propidium iodide staining based flow cytometry (reference value: 0.75%); format: functional
[33] = Cytotoxicity against human Hep2 cells assessed as cell viability at 12.5 ug/ml incubated for 24 hrs by MTS assay; format: functional; settings: HEp-2, 24 h, read-out: Activity; in short: as §1
HEp-2 [34] = experiment: Increase in TRAIL-R1 protein expression in human Hep2 cells at 50 ug/ml incubated for 24 hrs by protein array method; format: functional, cell-based
HEp-2 [35] = experiment: Induction of cell cycle arrest in human Hep2 cells assessed accumulation at S phase at 10 ug/ml incubated for 24 hrs by propidium iodide staining based flow cytometry (reference value: 21.06%); format: functional
HEp-2 [36] = experiment: Increase in cleaved-caspase-3 levels in human Hep2 cells at 50 ug/ml incubated for 24 hrs by protein array method; format: functional, cell-based
[37] = Reduction in PRKAA2 gene expression in human Hep2 cells at 10 ug/ml incubated for 24 hrs by real-time PCR method; format: functional, cell-based; settings: HEp-2; in short: as §2
HEp-2 [38] = experiment: Induction of cell cycle arrest in human Hep2 cells assessed accumulation at G2/M phase at 50 ug/ml incubated for 24 hrs by propidium iodide staining based flow cytometry (reference value: 7.82%); format: functional
[39] = Cytotoxicity against human HCT8 cells assessed as cell viability at 25 ug/ml incubated for 24 hrs by MTS assay; format: functional; settings: HCT-8, 24 h, read-out: Activity; in short: as §1
HEp-2 [40] = experiment: Increase in cyclin B gene expression in human Hep2 cells at 10 ug/ml incubated for 24 hrs by real-time PCR method; format: functional, cell-based; in short: as §2
HEp-2 [41] = experiment: Increase in cyclin B gene expression in human Hep2 cells at 50 ug/ml incubated for 24 hrs by real-time PCR method; format: functional, cell-based; in short: as §2

Structure (SMILES) | viability at 12.5 µg/mL [3] [%] | Activity (HEp-2 [4]) [%] | Activity (HEp-2 [5]) | Activity (HEp-2 [8]) [%] | Activity (HCT-8 [9]) [%] | Activity (HCT-8 [11]) [%] | viability at 50 µg/mL (THP-1 [13]) [%] | viability at 25 µg/mL (THP-1 [15]) [%] | Activity (HEp-2 [16]) [%] | Activity (HEp-2 [17]) [%] | viability at 12.5 µg/mL (THP-1 [20]) [%] | Activity [21] | viability at 50 µg/mL [22] [%] | viability at 25 µg/mL [23] [%] | viability at 50 µg/mL [25] [%] | Activity [26] | Activity (HCT-8 [28]) [%] | Activity [30] | Activity (HCT-8 [32]) [%] | viability at 12.5 µg/mL [33] [%] | other results
Cc1cs/c(=N\C(=O)c2cnn(C)c2)n1-c1ccc(I)cc1 | 100 | 27.45 | Dose-dependent effect | 50.7 | 91.8 | 3.89 | 37.2 | 86.9 | 9.07 | 66.94 | 99 | Active | 90 | 100 | 91.8 | Active | 1.41 | Active | 2.91 | 100 | Activity (HEp-2 [1]): Active; Activity (HEp-2 [2]): Active; Activity (HEp-2 [6]): Active; Activity (HEp-2 [7]): Active; Activity (HEp-2 [10]): Active; Activity (HEp-2 [12]): Active; Activity (HEp-2 [14]): Active; Activity (HEp-2 [18]): Active; Activity (HEp-2 [19]): Active; Activity (HEp-2 [24]): Active; Activity (HEp-2 [27]): Active; Activity (HEp-2 [29]): Active; Activity (HEp-2 [31]): Active; Activity (HEp-2 [34]): Active; Activity (HEp-2 [35]): 23.56%; Activity (HEp-2 [36]): Active; Activity [37]: Active; Activity (HEp-2 [38]): 25.92%; viability at 25 µg/mL [39]: 100%
Cn1cc(C(=O)NC(=S)Nc2ccccc2Br)cn1 | 100 | 21.87 | Dose-dependent effect | 70.17 | 91.5 | 5.41 | 31.9 | 59.4 | 10.28 | 74.41 | 98 | inactive | 80 | 100 | 91.5 | inactive | 1.87 | inactive | 1.23 | 100 | Activity (HEp-2 [40]): Active; Activity (HEp-2 [35]): 19.09%; Activity [37]: inactive; Activity (HEp-2 [38]): 15.93%; Activity (HEp-2 [41]): Active; viability at 25 µg/mL [39]: 100%
Cn1cc(C(=O)/N=C2\SCC(C)(O)N2c2ccc(I)cc2)cn1 (centres undefined) | 100 | 27.01 | Dose-dependent effect | 43.62 | 90.2 | 3.37 | 38.4 | 84.1 | 14.92 | 74.73 | 97 | Active | 89 | 100 | 90.2 | Active | 1.44 | Active | 4.96 | 100 | Activity (HEp-2 [1]): Active; Activity (HEp-2 [2]): Active; Activity (HEp-2 [6]): Active; Activity (HEp-2 [7]): Active; Activity (HEp-2 [10]): Active; Activity (HEp-2 [12]): Active; Activity (HEp-2 [14]): Active; Activity (HEp-2 [18]): Active; Activity (HEp-2 [19]): Active; Activity (HEp-2 [24]): Active; Activity (HEp-2 [27]): Active; Activity (HEp-2 [29]): Active; Activity (HEp-2 [31]): Active; Activity (HEp-2 [34]): Active; Activity (HEp-2 [35]): 17.85%; Activity (HEp-2 [36]): Active; Activity [37]: Active; Activity (HEp-2 [38]): 33.4%; viability at 25 µg/mL [39]: 100%
